Source: PubChem (Broad Institute)
DENV2 CPE = inhibitors of DENV2 cytopathic effect, primary screen, cell-based, plate reader, single concentration | DENV2-infected cells, cytopathic effect rescue | CPE inhibition, % at 9.99 µM | 350,000 tested, 1.7% active | AID 651640, 2012; in the data active = CPE inhibition above about 20%, passing the limit was not always enough; inconclusive = no clear call, values can overlap the other calls; tested in BHK-21 cells
CASP6 VEID inh = human caspase-6 inhibitors, primary screen, biochemical, VEID-R110 fluorescence, single point, set 2 | P55212 | inhibition, % at 12.5 µM | purified caspase-6, Z-VEID-R110 cleavage fluorescence | 350,000 tested, 0.53% active;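 active = mean inhibition across replicates at least about 35%, with every replicate also reaching that limit, limit read from the data; inconclusive = only one of the two criteria met; inactive = neither criterion met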
Target sequence (P55212 24-179 limits assumed): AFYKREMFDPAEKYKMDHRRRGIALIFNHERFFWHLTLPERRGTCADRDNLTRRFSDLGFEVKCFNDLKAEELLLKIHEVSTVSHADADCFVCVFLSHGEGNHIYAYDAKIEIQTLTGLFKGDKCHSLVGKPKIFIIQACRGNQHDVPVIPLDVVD
Target sequence (P55212 194-293 limits assumed): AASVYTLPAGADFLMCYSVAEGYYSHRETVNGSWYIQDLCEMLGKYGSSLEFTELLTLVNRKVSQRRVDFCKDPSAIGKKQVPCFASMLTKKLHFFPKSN
FN deposition inh = inhibitors of fibronectin matrix deposition, primary screen, AH1F cells, Alexa488-fibronectin fluorescence, plate reader; AH1F fibroblasts, overnight; inhibition, % at 12.6 µM; 350,000 tested, 0.086% active; AID 743247, 2014;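 active = mean inhibition across replicates of 30% or more, regardless of how many single replicates reach that level; inconclusive = mean under 30% yet at least half of replicates reach 30%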
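Assay system: AH1F fibroblast monolayer, labelled fibronectin deposition. Amount: 10000 cells per well. Also added: labelled fibronectin 24 nM. Compound: single-point pinned compound. Incubation: cell attachment 1 h, compound and FN exposure overnight. Detection: fluorescence after three HBSS washes, excitation 485 nm, emission 525 nm. Read-out: inhibition of fibronectin deposition signal.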
CaV13 FRET inh = Primary screen for inhibitors of IQ motif and Ca2+-dependent inactivation inhibitor domain binding in CACNA1D, Förster resonance energy transfer in living cells, …; 340,000 tested, 0.098% active; AID 743397; inhibition, % at 12.3 µM; HEK cells, CFP/YFP FRET ICDI-IQ, plate reader, 10 min; percent FRET-ratio fall versus neutral wells;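 active = mean replicate inhibition of at least 30% and at least 1% of replicates passing that level; inconclusive = only one of the two criteria is met; inactive = neither criterion is met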
XiGFP reactiv = activators of inactive X chromosome reactivation, primary screen, imaging, XiGFP fibroblasts, GFP high-content imaging, set 2. activation, % at 7.58 µM. XiGFP mouse fibroblasts, % GFP-positive cells imaging, 3 d; cells co-treated with 5-aza-dC sensitizer; scaled so ellipticine positive control = 100%. AID 743238, 2013. 360,000 tested, 0.055% active;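 active = mean normalized replicate activation at least 10% and every replicate at or above 10%; inconclusive = only one of the two criteria met; inactive = mean below 10% and not all replicates reach 10%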
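assay system = SV40-immortalized XiGFP fibroblast cells, line 68-5-11 | buffer or medium = DMEM plus 5-aza-dC sensitizer | doses = single-point pinned compound dosing | times = 3-day compound exposure, then 15 min fixation at room temperature | benchmarks = positive control ellipticine, 6 µM final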
Of the large screens only hits and unclear results are named; the others gave an inactive call. Only some compounds are listed: those with a hit (about 2% of all), similar ones and a draw of the others.

COCC#Cc1ccc2c(c1)O[C@@H](CN(C)C(=O)C1CC1)[C@@H](C)CN([C@@H](C)CO)S2(=O)=O	none (no result: CaV13 FRET inh)
Cn1cnc(S(=O)(=O)N2CCN(c3ccc(Cl)cc3)CC2)c1	none
CCn1c2ccccc2c2cc(NC(=O)c3ccccc3[N+](=O)[O-])ccc21	DENV2 CPE 32
COc1cc(OC)cc(C(=O)Nc2ccc3nc4n(c(=O)c3c2)CCCC4)c1	DENV2 CPE 118.6 (no result: FN deposition inh)
CN1CCN(C(=O)C[C@H]2CC[C@H]3[C@@H](COC[C@@H](O)CN3S(=O)(=O)c3cccc(Cl)c3)O2)CC1	DENV2 CPE 76 (no result: CaV13 FRET inh)
C[C@@H]1CN([C@@H](C)CO)C(=O)c2cc(NC(=O)C3CCCCC3)ccc2O[C@@H]1CN(C)Cc1ccc(Oc2ccccc2)cc1	none (no result: DENV2 CPE, CASP6 VEID inh, FN deposition inh, CaV13 FRET inh)
CCC/C(=C1/c2ccccc2C(=O)N1c1ccccc1)c1ccc2c(c1)OCCO2	none
CCOc1ccc(NC(=O)CC2C(=O)N(c3ccc(OC)cc3)C(=O)N2CCc2cccs2)cc1 (stereo not drawn)	DENV2 CPE 96
COc1cc(NC(C)=O)c2ncccc2c1Br	DENV2 CPE 89 (no result: CASP6 VEID inh)
CCNC(=O)C[C@@H]1C=C[C@H](NS(=O)(=O)c2ccc(C)cc2)[C@@H](CO)O1	none (no result: CaV13 FRET inh)
Nc1nonc1-c1nc2ccccc2n1CC(=O)N/N=C/c1ccc(-c2ccccc2C(=O)O)o1	CASP6 VEID inh 60.1
O=C(Nc1ccc(Cl)cc1C(=O)NCc1cccnc1)c1ccc(Cl)cc1Cl	none
CN(C)CCCN1C(=O)[C@@]2(Cc3ccccc31)c1ccccc1C(=O)N(Cc1ccccc1C(F)(F)F)[C@H]2c1ccc(CO)cc1	none (no result: FN deposition inh, CaV13 FRET inh, XiGFP reactiv)
C[C@@H]1CN([C@@H](C)CO)C(=O)c2cc(NC(=O)C3CC3)ccc2O[C@H]1CN(C)Cc1ccc(Oc2ccccc2)cc1	DENV2 CPE 33 (no result: FN deposition inh, CaV13 FRET inh)
CN1C[C@@H]2[C@H](c3ccccc31)[C@H](CO)N2C(=O)c1ccccn1	none (no result: CASP6 VEID inh, FN deposition inh, CaV13 FRET inh)
C[C@@H]1CCCCO[C@H](CN(C)C(=O)NC2CCCCC2)[C@@H](C)CN([C@H](C)CO)C(=O)c2cc(NC(=O)CCCCCC(=O)Nc3ccccc3N)ccc2O1	DENV2 CPE 112.1 (no result: FN deposition inh, CaV13 FRET inh)
O=C(C1CC1)N1[C@H](CO)[C@@H]2c3ccccc3NC[C@@H]21	none (no result: DENV2 CPE, CaV13 FRET inh)
COc1ccc(CN(C)C[C@@H]2Oc3ccc(NC(=O)C4CCCCC4)cc3C(=O)N([C@@H](C)CO)C[C@@H]2C)cc1	DENV2 CPE 38 (no result: CASP6 VEID inh, FN deposition inh, CaV13 FRET inh)
O=C(N[C@H]1CC[C@@H](CCn2cc(-c3ccccc3)nn2)O[C@@H]1CO)c1cnccn1	none (no result: CaV13 FRET inh)
O=C1[C@H](Cc2ccccc2)NCC=CC[C@H](c2ccc(Cl)cc2)N1Cc1ccc(Cl)cc1	none
COC(=O)C1=C(C)N(Cc2ccccc2)C(=O)N[C@H]1c1ccc(Br)cc1	none
COc1cc(/C=N\Nc2nc3ccccc3[nH]2)cc(OC)c1OC	none (no result: DENV2 CPE, CASP6 VEID inh, XiGFP reactiv)
C[C@@H]1CN([C@H](C)CO)S(=O)(=O)c2ccc(C3=CCCCC3)cc2O[C@H]1CN(C)C(=O)CN(C)C	none (no result: CaV13 FRET inh)
Cc1cc2c(C)cc(=O)oc2c2c1NCCC2	CaV13 FRET inh 32.8 (no result: FN deposition inh, XiGFP reactiv)
Cc1cccc(N(CC(=O)NC(C)(C)C)C(=O)CNC(=O)c2cccs2)c1C	DENV2 CPE 44
O=C(O)c1ccc2c(c1)C(=O)/C(=C\c1ccco1)C2=O	CASP6 VEID inh 41
COc1ccc(S(=O)(=O)Nc2ccc3c(c2)C(=O)N([C@H](C)CO)C[C@H](C)[C@@H](CN(C)Cc2ccc4c(c2)OCO4)OCCCC[C@H](C)O3)cc1	DENV2 CPE 30 (no result: CaV13 FRET inh)
COc1ccc(NC(=O)Nc2ccc3c(c2)CC(=O)N([C@@H](C)CO)C[C@H](C)[C@@H](CN(C)C(=O)Nc2ccccc2)O3)cc1	DENV2 CPE 46 (no result: FN deposition inh, CaV13 FRET inh)
Cc1ccc(C(=O)Nc2ccc(N3CCN(C)CC3)cc2)cc1C	DENV2 CPE 26.8
O=C1Nc2ccccc2/C1=N\N=C\c1ccc(O)c(O)c1	CASP6 VEID inh 36
CCC(C)[C@H](NS(=O)(=O)c1ccc(C)cc1)C(=O)N1CCC(C(=O)N2CCC(C(=O)OC)CC2)CC1 (stereo partly drawn)	DENV2 CPE 82 (no result: FN deposition inh, CaV13 FRET inh, XiGFP reactiv)
COc1ccc(CN(C)C[C@@H]2Oc3c(NC(=O)C4CC4)cccc3C(=O)N([C@H](C)CO)C[C@H]2C)cc1	none (no result: CaV13 FRET inh)
CCOc1ccc(NS(=O)(=O)c2ccc(N)cc2)cc1	none (no result: DENV2 CPE, CASP6 VEID inh, XiGFP reactiv)
C[C@H]1CCCCO[C@H](CN(C)C(=O)Nc2ccc(C(F)(F)F)cc2)[C@@H](C)CN([C@@H](C)CO)C(=O)c2cc(NC(=O)C3CCCCC3)ccc2O1	DENV2 CPE 87.5 (no result: FN deposition inh, CaV13 FRET inh)
O=C(NN=Cc1ccc(F)cc1)c1ccccc1NS(=O)(=O)c1cccs1	none
CC=Cc1ccc2n(c1=O)C[C@@H]1[C@@H](CO)[C@H](C(=O)NCCC)[C@H]2N1C(=O)C1CCC1 (mixture of isomers)	none (no result: FN deposition inh, CaV13 FRET inh)
CCOC(=O)c1ccccc1NC(=O)COC(=O)C1CCN(S(=O)(=O)c2ccccc2C(=O)OC)CC1	CASP6 VEID inh 59.5, XiGFP reactiv inconclusive
CNC[C@@H]1Oc2ccc(NC(=O)Cc3cn(C)c4ccccc34)cc2CC(=O)N([C@@H](C)CO)C[C@H]1C	none (no result: FN deposition inh, CaV13 FRET inh)
Cc1onc(NC(=O)NC(=O)c2c(F)cccc2Cl)c1Br	CASP6 VEID inh 76 (no result: FN deposition inh, CaV13 FRET inh)
CCC(=O)N1CC2(C1)CN(C(=O)Nc1ccccc1F)[C@@H](CO)c1[nH]c3cc(OC)ccc3c12	none (no result: FN deposition inh, CaV13 FRET inh)
CCc1cnc(N2[C@H](CO)[C@H](c3ccc(C4=CCCCC4)cc3)[C@@H]2C#N)s1	DENV2 CPE 29 (no result: FN deposition inh, CaV13 FRET inh)
COc1ccc2nc(SC(C)C(=O)NC3(C#N)CCCCC3)[nH]c2c1 (stereo not drawn)	none
C[C@@H]1CN([C@H](C)CO)S(=O)(=O)c2ccc(C3=CCCCC3)cc2O[C@@H]1CN(C)C(=O)C1CCCCC1	none (no result: FN deposition inh, CaV13 FRET inh)
CCCCN(C(=O)c1ccc2c(c1)NC(=O)CS2)c1ccccc1	DENV2 CPE 94
O=C(Nc1ccccc1)N1C[C@@H]2[C@H](c3ccccc31)[C@@H](CO)N2C(=O)c1ccccn1	DENV2 CPE 71.2 (no result: FN deposition inh, CaV13 FRET inh)
